# Screening data: PubChem, Johns Hopkins Ion Channel Center
# A selection: hits, their analogues and other compounds. The true share with any hit is near 3.7%.
# Kir21 block: inhibitors of mouse Kir2.1 inward-rectifier potassium channel. Inward rectifier potassium channel 2 (Mus musculus), P35561. HEK293-Kir2.1, FluxOR thallium flux fluorescence; active compounds read low. B-score at 10 µM. 310,000 tested, 0.85% active. AID 1672, 2009;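 active = fluorescence ratio B-score at or below minus 3 SD of library scores, with starting-brightness B-score within 2 SD, cut at about -4.2 in these data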;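 note: channel flux triggered by added potassium and thallium sulfate stimulus; B-score of peak minus minimum fluorescence over baseline after thallium stimulus; more negative B-score means stronger Kir2.1 block with less thallium influx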
# KCNK9 inh: KCNK9 potassium channel inhibitors, primary screen, HEK293 cells, thallium flux; AID 488922, 2010; 310,000 tested, 1.2% active; FluxOR thallium flux fluorescence; active compounds read low; Potassium channel subfamily K member 9 (Homo sapiens), Q9NPC2; B-score at 10 µM;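 active = ratio B-score over 3 SD below the library mean, with starting fluorescence within 5 SD of its mean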;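 note: negative B-score means less thallium flux so channel inhibition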
# KCNK3 block: human KCNK3 channel inhibitors, primary screen, CHO cells, FluxOR thallium flux, B-score | FluxOR fluorescence; active compounds read low | B-score at 10 µM | 340,000 tested, 0.84% active | Potassium channel subfamily K member 3 (Homo sapiens), O14649;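 active = B-score under library mean minus 4 SD, starting fluorescence ratio at most library mean plus 5 SD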;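 note: more negative B-score means stronger inhibition of thallium flux through KCNK3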
# KCNQ1 pot: potentiators or activators of KCNQ1 channel, primary screen, cell-based, thallium flux, high-throughput; Potassium voltage-gated channel subfamily KQT member 1 (Homo sapiens), P51787; CHO-K1 KCNQ1, thallium flux FluxOR fluorescence; active compounds read high; B-score at 10 µM; 310,000 tested, 0.35% active;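 active = fluorescence ratio B-score, a plate-corrected score, at least three library SD, with initial intensity B-score within 5 SD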
# Target sequence (P51787 whole entry, looked up): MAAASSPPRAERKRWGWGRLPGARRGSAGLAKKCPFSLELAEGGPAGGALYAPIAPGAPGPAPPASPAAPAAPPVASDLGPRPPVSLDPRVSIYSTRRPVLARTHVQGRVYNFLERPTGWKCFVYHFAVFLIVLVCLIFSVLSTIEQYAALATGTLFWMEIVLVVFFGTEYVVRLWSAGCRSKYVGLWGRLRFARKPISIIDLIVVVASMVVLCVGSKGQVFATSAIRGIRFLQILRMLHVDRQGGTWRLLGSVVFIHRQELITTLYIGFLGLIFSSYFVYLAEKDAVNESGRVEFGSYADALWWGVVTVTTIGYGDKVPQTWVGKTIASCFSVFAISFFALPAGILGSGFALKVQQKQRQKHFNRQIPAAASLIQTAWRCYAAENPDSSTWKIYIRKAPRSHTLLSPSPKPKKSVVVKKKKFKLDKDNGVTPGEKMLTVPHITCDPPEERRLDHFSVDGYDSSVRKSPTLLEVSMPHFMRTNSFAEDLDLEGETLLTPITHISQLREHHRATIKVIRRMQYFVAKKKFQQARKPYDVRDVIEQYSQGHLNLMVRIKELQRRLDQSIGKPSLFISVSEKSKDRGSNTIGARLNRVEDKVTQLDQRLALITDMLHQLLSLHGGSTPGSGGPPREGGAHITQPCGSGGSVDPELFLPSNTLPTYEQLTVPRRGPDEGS
#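 System: CHO-K1 cells stably expressing KCNQ1 / Medium: assay buffer for compound exposure, DMSO matched across wells / Reagent: thallium- and potassium-containing depolarizing buffer / Compound: one concentration, matched DMSO / Incubation: 20 min compound pretreatment at room temperature / Measured by: kinetic FluxOR fluorescence, 10 s baseline plus 110 s post-stimulus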
# hERG protect: hERG rescue from dofetilide block, primary screen, cell-based, CHO-hERG, FluxOR thallium flux, dofetilide IC70; activation (rescue from dofetilide block), less the hit threshold, % at 10 µM; AID 1511, 2009; 310,000 tested, 0.51% active; dofetilide IC70 present; Voltage-gated inwardly rectifying potassium channel KCNH2 (Homo sapiens), Q12809;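 active = activation above the mean of controls blocked by dofetilide plus 5 SD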;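 note: thallium influx through hERG after potassium depolarization seen as dye fluorescence rise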
# KCNQ1 block: inhibitors of human KCNQ1 channel, primary screen, cell-based, thallium flux, high-throughput; Potassium voltage-gated channel subfamily KQT member 1 (Homo sapiens), P51787; B-score at 10 µM; AID 2642, 2010; 310,000 tested, 1.3% active; CHO-K1 KCNQ1, FluxOR thallium flux fluorescence; active compounds read high;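 active = compounds whose thallium flux B-score, printed positive for inhibition, exceeds three library SD while starting fluorescence stays within three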;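 note: channel opened by potassium depolarization with thallium stimulus after 20 min compound exposure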
# Active calls of the source: *; i = inactive; nt = no result shown.
SMILES,Kir21 block,KCNK9 inh,KCNK3 block,KCNQ1 pot,hERG protect,KCNQ1 block
Cc1c(C(Nc2ccccn2)c2ccc(Cl)cc2)c(=O)n(-c2ccccc2)n1C (configuration not stated),0.18,-6.6*,i,i,-17,i
O=C(Nc1cccc(-c2cccc(Cl)c2)c1)C1CCN(Cc2ccc(CO)o2)CC1,-6.1*,i,i,i,-31,i
Cc1onc(-c2c(Cl)cccc2Cl)c1C(=O)N1CCOCC1,0.24,i,i,i,-4,i
CCOc1ccc(CNCCN2CCCC2)cc1,-2,i,i,i,-9,7*
C/C(C/C(C)=C1/SC(=S)NC1=O)=C1\SC(=S)NC1=O,nt,nt,i,nt,nt,nt
O=C(Nc1ccc(Cl)cc1Cl)c1cccc(N2C(=O)C=CC2=O)c1,2.2,i,i,i,-9,i
CS(=O)(=O)N1CCC(Oc2cccc(C(=O)NCCCOc3cccnc3)c2)CC1,1.9,i,i,i,-10,i
Cc1cccc(-n2ncc3c(N(C)Cc4ccccc4)ncnc32)c1,-0.74,i,-11*,i,-9,i
N#C/C(=C\C=C\c1ccccc1[N+](=O)[O-])C(=O)NCc1ccccc1,-0.06,i,i,i,-14,i
COc1ccc(N(Cc2cc3cc(OC)ccc3[nH]c2=O)S(=O)(=O)c2ccc(NC(C)=O)cc2)cc1,-0.5,i,i,i,-23,i
Cc1ccc(S(=O)(=O)N2CCN(C(=O)CN3CCN(c4ccc(O)cc4)CC3)CC2)cc1,nt,nt,i,nt,nt,nt
CN(C)CCn1c(=N)n(CC(O)c2ccc(Cl)c(Cl)c2)c2ccccc21 (configuration not stated),-6.9*,i,i,i,-17,i
Cc1ccc(-c2n[nH]c(=S)nc2-c2ccc(C)cc2)cc1,-0.46,i,i,i,6.7*,i
Cc1cc(/C=C2/C(=N)N3C(=NC2=O)SN=C3S(C)(=O)=O)c(C)n1-c1ccccc1F,0.09,i,i,i,-17,i
COc1cc(/C=N/N=C(N)N)ccc1OCc1ccc(Cl)cc1,-8.2*,i,i,i,-32,13*
Cc1ccc(C(=O)C(C)OC(=O)Cc2c[nH]c3ccccc23)cc1 (configuration not stated),-5.2*,i,i,i,-8,i
CCCC(=O)Nc1sc2c(c1C(=O)OCC)CC(C)(C)OC2,-0.55,i,i,i,-14,i
COC(=O)CNC(=O)c1cc(-c2ccncc2)nc2ccc(C)cc12,0.59,i,i,i,-10,i
N#CC1(NC(=O)CN2C(=O)NC(Cc3c[nH]c4ccccc34)C2=O)CCCCC1 (configuration not stated),nt,nt,i,nt,nt,nt
CCCCc1cc(=O)oc2cc(C)cc(OCC(=O)Nc3ccccn3)c12,-0.34,i,i,i,-4,i
CC(C)(/C=N/NC(=O)CSCc1ccc(Cl)cc1)CCC#N,-1.1,i,i,i,5.1*,i
COc1ccc(NC(=O)CSc2c3c(nc4ccccc24)CCC3)c(OC)c1,-10*,i,i,i,-16,i
COc1cc(OC)cc(C(=O)NC(=S)NNC(=O)[C@H]2C[C@@H]2c2ccccc2)c1,0.93,i,i,15*,-18,i
Cc1ccc(CSCc2nc3ccccc3[nH]2)cc1,-0.6,i,i,i,-3,i
CCc1nc2ccccc2c(C(=O)OCc2nc3ccccc3c(=O)[nH]2)c1C,nt,nt,i,nt,nt,nt
SMILES,Kir21 block,KCNK9 inh,KCNK3 block,KCNQ1 pot,hERG protect,KCNQ1 block
CC(O)(c1ccccc1)c1ccc2ccccc2n1 (configuration not stated),nt,nt,i,nt,nt,nt
CCCn1c(=N)n(CC(O)c2ccc(C)cc2)c2ccccc21 (configuration not stated),-6*,i,i,i,-14,i
CCOc1ccc(C2OCCC(C)O2)cc1OC (configuration not stated),nt,nt,i,nt,nt,nt
CC(C)(C)c1cc(NCCCn2ccnc2)n2ncc(-c3ccc(Cl)cc3)c2n1,0.59,i,i,i,-11,i
O=C(NC1CC1)c1ccc2c(c1)C1C3CCC(C3)C1C(c1ccccc1)N2 (configuration not stated),-0.56,i,i,i,5.2*,i
CCOc1ccc(N2CC(C(=O)Nc3ccc4c(c3)OCCO4)CC2=O)cc1 (configuration not stated),-0.08,i,i,i,-15,i
COc1ccc(CCNC(=O)CSc2ccc3ccccc3c2)cc1OC,-6.9*,i,i,i,-7,i
COCCn1nnnc1C(c1ccccc1OC)N1CCN(C(=O)c2ccco2)CC1 (configuration not stated),1.7,i,i,i,-2,i
CC(OC(=O)CCc1ccccc1)C(=O)Nc1ccc(Cl)cn1 (configuration not stated),-2.9,i,i,i,-10,i
CN(C)CCCC1Sc2ccccc2Sc2ccccc21 (configuration not stated),-4.8*,i,i,i,-7,i
O=C(CN1CCCN(S(=O)(=O)c2ccc(Br)s2)CC1)Nc1ccc(Cl)cc1,1.2,i,-9.3*,i,-12,i
CN(CC(=O)Nc1ccc(C#N)cc1)Cc1ccc(Cl)cc1,1.4,i,i,i,-7,i
Cn1c(N)c(C(=O)CSc2nn(-c3ccccc3)c(=S)s2)c(=O)n(C)c1=O,nt,nt,i,nt,nt,nt
CN1/C(=C\C=N\NC(=O)c2ccccc2Br)C(C)(C)c2ccccc21,-1.8,i,i,i,-25,9*
Cc1ccnc(N2C(=O)c3cccc4c([N+](=O)[O-])ccc(c34)C2=O)c1,-1,i,i,i,-13,7*
CC(=O)Oc1c(S(=O)(=O)c2ccc(C)cc2)c(C)nn1C(C)(C)C,-0.5,i,i,i,-15,i
Cc1ccc(CSCCNS(=O)(=O)c2ccc([N+](=O)[O-])cc2)cc1,-4.4*,i,i,i,-6,i
CC1=NNC(=O)C1C(c1ccc(F)cc1)C(C#N)C#N (configuration not stated),-4.3*,i,i,i,1,i
